# Experimental data: the RNAGym collection of RNA variant scans (doi:10.1002/anie.201605470)
# B1: Osa-1-4 twister ribozyme (parent)
# chain: CCGCCUAACACUGCCAAUGCCGGUCCCAAGCCCGGAUAAAAGUGGAGGGGGCGG
# Variants of: B1
# Assay: self-cleavage, relative activity (ratio to wild type); higher = more cleavage; co-transcriptional
# Summary of the method: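 For each read, cleavage status was taken from whether upstream sequence was present. The reads came from an Oryza sativa twister ribozyme of 54 nucleotides, whose DNA template was synthesised with 97 % wild-type base and 1 % of each other base at the 48 positions downstream of the cleavage site. The template was transcribed in vitro at 37 °C for 2 h with co-transcriptional self-cleavage, and the RNA was reverse-transcribed using a template-switching oligonucleotide, PCR-amplified and deep-sequenced. Relative activity is the fraction cleaved normalised to wild type.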
row,Variant,self-cleavage
1,A46G U12C,0.05
2,A46G U12A,0.05
3,G48C G49C,0.07
4,G48C G49U,0.04
5,G48C G49A,0.05
6,A46G G35C,0.05
7,A46G G35U,0.08
8,A46G G35A,0.07
9,A46U,0.08
10,A46U C9U,0.04
11,A46U C9A,0.02
12,A46U C9G,0.06
13,A46G U24C,0.04
14,A46G U24G,0.02
15,A46G U24A,0.04
16,G48A U37G,0.16
17,G48A U37C,0.11
18,G48A U37A,0.06
19,G47U G48C,0.05
20,G47U G48A,0.04
21,G47U G48U,0.05

row,Variant,self-cleavage
1,A46G G13U,0.01
2,A46G G13C,0.02
3,A46G G13A,0.02
4,A46G G42A,0.05
5,A46G G42C,0.04
6,A46G G42U,0.04
7,A46U C32A,0.03
8,A46U C32G,0.05
9,A46U C32U,0.05
10,G47U G54U,0.46
11,G47U G54C,0.32
12,G47U G54A,0.28
13,G47U U12G,0.05
14,G47U U12A,0.07
15,G47U U12C,0.07
16,G47A G54A,0.18
17,G47A G54C,0.15
18,G47A G54U,0.34
19,G48C U18G,0.1
20,G48C U18A,0.09
21,G48C U18C,0.1

row,Variant,self-cleavage
1,G47A U43G,0.1
2,G47A U43A,0.11
3,G47A U43C,0.09
4,A46U G35U,0.09
5,A46U G35A,0.07
6,A46U G35C,0.05
7,A46U A8G,0.08
8,A46U A8U,0.07
9,A46U A8C,0.03
10,G48C G51A,0.11
11,G48C G51C,0.04
12,G48C G51U,0.06
13,A46G G51U,0.05
14,A46G G51A,0.05
15,A46G G51C,0.04
16,A46G G19C,0.02
17,A46G G19A,0.05
18,A46G G19U,0.04
19,A46U G19U,0.04
20,A46U G19A,0.06
21,A46U G19C,0.03

row,Variant,self-cleavage
1,G47C G50A,0.13
2,G47C G50C,0.08
3,G47C G50U,0.07
4,G48A G53A,0.11
5,G48A G53U,0.09
6,G48A G53C,0.07
7,G48A U18C,0.1
8,G48A U18A,0.09
9,G48A U18G,0.13
10,A46U G13A,0.03
11,A46U G13C,0.02
12,A46U G13U,0.01
13,A46U C25A,0.03
14,A46U C25G,0.04
15,A46U C25U,0.06
16,G48C G53C,0.05
17,G48C G53A,0.09
18,G48C G53U,0.07
19,A46U A7G,0.07
20,A46U A7C,0.02
